Source: PubChem
T cell modulator: T cell immune modulators affecting CD8 T cell-vesicle binding | 330,000 tested, 0.068% active | response (vesicle binding), % at 7 µM | 2C CD8+ T cell-vesicle binding, flow cytometry; active compounds read low;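 active = response, share of CD8 T cells binding vesicles, and their 90th percentile fluorescence all below set limits, cut at about 80% in these data, passing the limit was not always enough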;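 note: values below 100% mean blocked vesicle binding to the CD8+ T cells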
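Assay system – 2C mouse CD8+ T cells · Also added – QL9-loaded Drosophila micro-vesicles · Timing – Cell–vesicle co-incubation 1.5 h at 37 °C, staining 20 min on ice · Signal – flow cytometry of vesicle-bound cells · Measure – percent CD8+ FL2 mean versus row control · Controls – Peptide-free naked vesicles (low) and QL9 vesicles with 0.7% DMSO vehicle (high)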
DSG3 Ab inh: human desmoglein-3 autoantibody binding inhibition | DSG3-coupled beads, scFv-anti-DSG3-GFP binding, flow cytometry; active compounds read low | binding (percent of control), % at 10 µM | 310,000 tested, 0.48% active | AID 588358;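 active = binding more than 3 SD below its plate's average and above zero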;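 note: hits lower antibody fragment binding to DSG3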
GPR7 antagonist: human neuropeptides B/W receptor 1 antagonism; GPR7-expressing cells, fluorescence antagonist assay; inhibition, % at 4.4 µM; 290,000 tested, 1.1% active; in the data active = inhibition above about 16%, passing the limit was not always enough;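 note: cells stimulated with the agonist NPW; 0% = agonist with vehicle and 100% = vehicle without agonist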
pCIP destab: lowers stability of the mouse p/CIP coactivator protein; decrease of EGFP signal, % at 10 µM; Q05BA5; 290,000 tested, 0.01% active; F442A p/CIP-EGFP cells, EGFP fluorescence, 16 h;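 active = EGFP signal decrease of at least 30% at 10 µM or well 3 SD below plate mean, unless failing retest; inactive = the rest, including hits failing retest or dose response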
CHT inh: inhibits the human high affinity choline transporter. Q9GZV3. CHT-expressing cells, membrane potential dye, choline response; active compounds read low. B-score at 10 µM. 310,000 tested, 0.86% active;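 active = B-score over 3 SD under the library average, and starting fluorescence ratio not unusually high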;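 note: choline stimulus applied at its EC90 after an EC20 pre-addition; B-score computed on integrated fluorescence ratio after choline addition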
Target sequence (Q9GZV3 whole entry, looked up): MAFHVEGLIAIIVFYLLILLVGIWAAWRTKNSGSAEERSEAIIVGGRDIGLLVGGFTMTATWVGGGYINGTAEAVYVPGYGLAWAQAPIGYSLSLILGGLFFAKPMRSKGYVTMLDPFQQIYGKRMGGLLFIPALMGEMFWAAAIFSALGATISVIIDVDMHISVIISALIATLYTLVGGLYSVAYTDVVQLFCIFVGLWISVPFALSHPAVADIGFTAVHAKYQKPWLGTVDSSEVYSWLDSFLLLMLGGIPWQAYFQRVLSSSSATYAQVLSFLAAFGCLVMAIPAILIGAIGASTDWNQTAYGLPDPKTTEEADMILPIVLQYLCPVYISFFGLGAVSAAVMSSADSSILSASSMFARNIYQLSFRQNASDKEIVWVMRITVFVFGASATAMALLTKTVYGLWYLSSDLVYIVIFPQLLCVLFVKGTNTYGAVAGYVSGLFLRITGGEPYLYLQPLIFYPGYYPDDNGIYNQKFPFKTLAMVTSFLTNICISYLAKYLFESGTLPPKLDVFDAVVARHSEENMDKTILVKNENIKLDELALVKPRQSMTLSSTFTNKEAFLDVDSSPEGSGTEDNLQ
CHT allo act: allosteric activators of human choline transporter CHT; Q9GZV3; CHT-expressing cells, membrane potential dye, choline EC20; active compounds read high; LV-AA mutant CHT in HEK293 cells; B-score at 10 µM; 310,000 tested, 0.49% active;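 active = initial fluorescence not abnormally high and integrated response B-score, plate-corrected, over 3 SD above library mean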
GPR7 antag conf: confirmation of human GPR7 antagonists; shares compounds with GPR7 antagonist; GPR7-expressing cells, calcium fluorescence antagonist mode; inhibition, % at 4.4 µM; 2,400 tested, 52% active; AID 1952; in the data active = inhibition above about 24%;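 note: stimulated with the GPR7 agonist NPW; 0% = agonist plus vehicle and 100% = vehicle alone without agonist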
MCHR1 antagonist: MCHR1 (human) antagonism in GPR7 counter-screen; shares compounds with GPR7 antagonist; MCHR1-expressing cells, fluorescence antagonist assay; inhibition, % at 4.4 µM; 2,400 tested, 62% active; AID 2148; in the data active = inhibition above about 22%;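 note: 0% = vehicle with agonist and 100% = vehicle without agonist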
* = called active by the depositor; i = inactive; ? = inconclusive; / = no result shown. An excerpt weighted towards active compounds, which were near 2.3% of everything screened.

SMILES | T cell modulator | DSG3 Ab inh | GPR7 antagonist | pCIP destab | CHT inh | CHT allo act | GPR7 antag conf | MCHR1 antagonist
COc1ccccc1NC(=O)COC(=O)Cn1c(C)csc1=O | / | 102.9 | / | / | / | / | / | /
Cc1c(C(=O)OCc2ccccc2)nnn1-c1nonc1N | 254.5 | 103.3 | 21.2* | -4.6 | i | i | -3.2 | 6.3
CC(=O)c1cccc(NC(=S)NC(=O)Cc2ccc(Cl)cc2)c1 | 580.3 | 157.4 | 36.0* | -0.4 | i | i | 54.6* | 35.5*
COc1ccc(C)c2sc(N(CCN(C)C)C(=O)/C=C/c3cccs3)nc12 | 236.7 | 100.1 | 28.7* | 2.3 | i | i | 38.3* | 38.2*
CCc1cccc2c(C(=O)C(NCCCOC)c3ccccc3)c[nH]c12 (centres undefined) | 505.6 | 104.9 | 35.1* | -11.0 | i | i | 42.6* | 29.8*
Cn1ccnc1C1CCCCN1Cc1nc(Cc2cccc(C(F)(F)F)c2)no1 (centres undefined) | 308.3 | ? | 5.1 | 7.7 | i | i | / | /
COC(=O)c1ccc(COC(=O)C2CCN(S(=O)(=O)c3c(C)cc(C)cc3C)CC2)o1 | / | 93.8 | / | / | / | / | / | /
CN1OC[C@@H]2CN(S(=O)(=O)c3cccc(C(F)(F)F)c3)[C@H](c3ccc(-c4cccnc4)cc3)C[C@@H]21 | / | 107.1 | / | / | / | / | / | /
Nc1cc(=O)nc2cn[nH]n12 | / | 102.0 | / | / | / | / | / | /
COC(=O)C1CCN(C(c2cc(OC)c(OC)c(OC)c2)c2sc3nc(C)nn3c2O)CC1 (centres undefined) | 526.8 | 77.7 | 22.6* | -6.6 | i | i | -10.5 | 2.5
O=S(=O)(c1ccc(Br)cc1F)N1CCCCC1CCO (centres undefined) | / | 99.5 | / | / | / | / | / | /
Cc1c(NC(=O)Nc2cccs2)cccc1[N+](=O)[O-] | 189.1 | 106.0 | 35.6* | -8.9 | i | i | -9.2 | 35.8*
COc1cccc(CNC(=O)CN2C(=O)COc3ccc(S(=O)(=O)N4CCOCC4)cc32)c1 | 290.4 | 102.6 | 32.1* | 0.7 | i | i | -9.0 | 3.2
CCCc1cc(C(=O)Nc2ccc(F)c(Cl)c2)no1 | 396.8 | 66.2 | 28.9* | -3.8 | i | i | 32.7* | 30.2*
CC(OC(=O)c1cc(S(=O)(=O)N2CCOCC2)ccc1Br)C(=O)N1CCOCC1 (centres undefined) | 190.6 | 106.1 | / | / | / | / | / | /
Nc1ncnc2c1ncn2[C@@H]1O[C@H](CNC(=O)[C@@H]2CCCN2S(=O)(=O)c2ccc(F)cc2)[C@@H](O)[C@H]1O | / | 97.4 | / | / | / | / | / | /
CN(C(=O)COC(=O)c1cccs1)c1ccccc1 | / | 98.5 | / | / | / | / | / | /
CCOC(=O)c1c(NC(=O)C2COc3ccccc3O2)sc2c1CC(C)(C)NC2(C)C (centres undefined) | 0.0 | 131.2 | 23.5* | -5.3 | i | i | 31.8* | 37.8*
COc1ccc(CC(=O)OCC(=O)NC2CCCC(C)C2C)cc1OC (centres undefined) | 532.7 | 94.2 | / | / | / | / | / | /
CN1CCN(CC(=O)Nc2c(C(=O)C3CC3)oc3ccccc23)CC1 | 668.2 | 107.1 | 21.1* | -10.3 | i | i | 1.5 | 10.3
Cc1ccc(-n2cccn2)c(CN2CCCC(C(=O)c3sccc3C)C2)c1 (centres undefined) | 198.7 | 115.2 | 33.2* | -0.5 | i | i | 39.0* | 40.8*
COc1ccc(CCC(=O)OCC(=O)c2c(N)n(CC(C)C)c(=O)n(C)c2=O)cc1 | 573.2 | 100.6 | 28.4* | -5.0 | i | i | 43.7* | 59.8*
Cc1nnc(SCCn2c(N3CCCCC3)nc3c2c(=O)n(C)c(=O)n3C)s1 | 307.7 | 106.1 | -2.0 | / | i | i | / | /
O=[N+]([O-])c1ccc(NC(=S)NCCc2ccccc2)cc1 | 145.5 | 90.9 | 46.7* | -8.3 | i | i | 60.7* | 58.8*
CC1=CC2=NC(=O)/C(=C/c3coc4ccc(Cl)cc4c3=O)C(=N)N2O1 | 338.6 | 113.0 | 21.4* | -27.2 | i | i | 27.8* | 61.3*
SMILES | T cell modulator | DSG3 Ab inh | GPR7 antagonist | pCIP destab | CHT inh | CHT allo act | GPR7 antag conf | MCHR1 antagonist
Cc1cccc(COCC(CC(C)C)N2CCN(C(=O)c3ccc(C(F)(F)F)cc3)CCC2=O)c1 (centres undefined) | 581.0 | 103.1 | 3.9 | -13.4 | i | i | / | /
CC(C)C(=O)Nc1ccc(NC(=O)CCc2ccccc2)cn1 | 347.4 | / | 23.3* | -9.1 | i | i | 4.6 | 1.6
C#CCN(C[C@H]1[C@H](OC(=O)NC2CC2)[C@H](OC(=O)NC2CC2)C[C@H]2C(=O)N(c3ccccc3)C(=O)[C@@H]12)S(=O)(=O)c1ccc(C)cc1 | / | 99.2 | / | / | / | / | / | /
Cc1ccsc1C(=O)NNC(=O)C1CCCCC1C(=O)O (centres undefined) | i | 103.6 | 22.8* | -1.6 | i | i | -7.2 | 7.3
O=C(NC(NC(=S)Nc1ccccc1Cl)C(Cl)(Cl)Cl)c1cccc(Cl)c1 (centres undefined) | 472.5 | 108.8 | 27.1* | 7.2 | i | i | 49.1* | 61.4*
CC(=O)N1CCN(C(=O)COC(=O)/C=C/c2ccccc2[N+](=O)[O-])CC1 | 637.5 | 93.4 | / | / | / | / | / | /
CC(=O)C1=C(c2ccccc2)NC(=S)NC1c1cc(Cl)c(OC(C)C)c(Cl)c1 (centres undefined) | 306.2 | 100.1 | 28.7* | -3.4 | i | i | 56.2* | 57.5*
CCC(=O)N(CC)c1nc(-c2ccc(OC)cc2)cs1 | 285.7 | 73.5* | 27.3* | 0.8 | i | i | 2.3 | 13.2
C(=C\c1ccccc1)/CSc1nnc(-c2ccccc2)n1Cc1ccco1 | 219.1 | 102.5 | 31.5* | -5.0 | i | i | 41.5* | 63.9*
CCCc1cc(CN(C)C(=O)c2ccc(OC3CCN(C(C)=O)CC3)c(OC)c2)[nH]n1 | / | 106.1 | / | / | / | / | / | /
CC1=C(C(=O)N2CCOCC2)CC(CC(=O)NC2CCCCC2)C(=O)N1CCCN1CCCC1=O (centres undefined) | / | 99.8 | / | / | / | / | / | /
COc1ccc(-n2c(C)cc(/C=C3\C(=N)N4N=C(CC(=O)N5CCOCC5)SC4=NC3=O)c2C)cc1 | 21.1 | 102.2 | 32.0* | 12.4 | i | i | -2.1 | 15.5
S=C(NCc1ccccc1)Nc1ccc(Oc2ccccc2)cc1 | 265.3 | 113.3 | 27.7* | 6.3 | i | i | 15.3 | 28.7*
CCCCCCn1c(=O)n2n(c1=O)C[C@]1(OC(=O)NC3CC3)CN(S(=O)(=O)c3ccc(C)cc3)C[C@]1(O)C2 | / | 109.9 | / | / | / | / | / | /
COc1cc(/C=C/C(=O)OCC(=O)c2ccc[nH]2)ccc1O | / | 97.2 | / | / | / | / | / | /
CC(C)C1C(=O)N(Cc2cn(Cc3ccco3)nn2)CCS(=O)(=O)N1Cc1ccc(-c2ccc(Cl)c(Cl)c2)cc1 (centres undefined) | / | 102.4 | / | / | / | / | / | /
